Laboratory results: ChEMBL document CHEMBL4152378, “Discovery of a Branched Peptide That Recognizes the Rev Response Element (RRE) RNA and Blocks HIV-1 Replication” (J Med Chem, 2018)
Activity calls are given as the source filed them. The rule behind the calls is not given here.

Experiments:
[1] = Binding affinity to HIV1 rev response element 2B RNA in presence of 10-fold excess TAR RNA by 2-AP based displacement assay; parameters: species or system Human immunodeficiency virus 1
How it was run: (§1)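 2-AP-labeled RRE IIB (0.1 μM) refolded at 95 °C 3 min, snap-cooled; titrated with peptide 0–20 μM in 10 mM potassium phosphate, 100 mM KCl, 1 mM MgCl2, 20 mM NaCl, pH 7.0; excitation 310 nm, emission decrease at 372 nm; Kd from Hill fit; at least duplicate, SD. Competition lines include 10-fold excess unlabeled RNA/DNA competitor.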

[2] = Binding affinity to HIV1 rev response element 2B RNA by 2-AP based displacement assay; parameters: species or system Human immunodeficiency virus 1; how it was run: as §1
[3] = test system: Human immunodeficiency virus 1; experiment: Binding affinity to [32P]-labeled HIV-rev response element 2B RNA assessed as protection of upper stem region from cleavage by RNase VI incubated for 10 mins up to 20 uM by autoradiography based nuclease protection assay
How it was run: (§2)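 5'-32P RRE IIB (10 nM) with 200 nM unlabeled RRE IIB refolded (95 °C 3 min, ice); incubated with peptide 0–20 μM on ice 4 h in 10 mM Tris pH 7, 100 mM KCl, 10 mM MgCl2; digested on ice with RNase V1 (0.002 U, 10 min) or RNase A (20 ng, 1 h); 12% denaturing PAGE, autoradiography.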

[4] = test system: Human immunodeficiency virus 1; experiment: Binding affinity to HIV1 RRE RNA in HEK293T cells transfected with HIV1 CMV driven GagPol-RRE plasmid assessed as reduction in Rev-RRE dependent nuclear export by measuring intracellular p24 levels at 70 uM after 48 hrs by ELISA relative to control; type: cell-based
How it was run: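 HEK 293T cells transfected with Rev and CMV-driven GagPol-RRE plasmids plus luciferase control; peptides added 5 h after transfection at 70 μM; cells lysed ~48 h post-transfection and intracellular p24 quantified by ELISA as percent inhibition.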

[5] = test system: Human immunodeficiency virus 1; experiment: Binding affinity to HIV1 234 nucleotide NL4-3 5'-RRE RNA assessed as protection of secondary Rev binding sites from cleavage by […] incubated for 1 hr by SHAPE analysis
[6] = Binding affinity to HIV1 RRE RNA in HEK293T cells transfected with HIV1 CMV driven GagPol-RRE plasmid assessed as reduction in Rev-RRE dependent nuclear export by measuring intracellular p24 levels after 48 hrs by ELISA relative to control; type: cell-based; conditions: Human immunodeficiency virus 1, HEK-293T
[7] = Binding affinity to HIV1 rev response element 2B RNA in presence of 10-fold excess no bulge RRE RNA by 2-AP based displacement assay; parameters: species or system Human immunodeficiency virus 1; how it was run: as §1
[8] = Binding affinity to HIV1 rev response element 2B RNA in presence of 10-fold excess RRE DNA by 2-AP based displacement assay; parameters: species or system Human immunodeficiency virus 1; how it was run: as §1
[9] = test system: Human immunodeficiency virus 1; experiment: Binding affinity to [32P]-labeled HIV-rev response element 2B RNA assessed as protection of internal loop region from cleavage by RNase A incubated for 1 hr up to 20 uM by autoradiography based nuclease protection assay; how it was run: as §2
[10] = Cytotoxicity against HEK293T cells assessed as reduction in cell viability after 48 hrs by MTT assay; type: cell-based, HEK-293T; conditions: human
How it was run: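 MTT run in parallel with the transfected HEK 293T reporter set-up; ~48 h post-transfection MTT (5 mg/mL stock in PBS) added, 4 h at 37 °C; solubilized overnight with 10% SDS/0.01 N HCl; absorbance 570 nm; mean ± SD.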

Row | SMILES | Kd [2] | inhibition [4] | other results
1 | N=C(N)N[C@@H]1C[C@H](C(=O)N[C@@H](Cc2ccc(O)cc2)C(N)=O)N(C(=O)CN(CCNC(=O)[C@H](CCCCNC(=O)c2cnccn2)NC(=O)[C@H](CCCCNC(=O)[C@H]2C[C@@H](N)CN2C(=O)CN(CCNC(=O)CN(CCN)C(=O)Cn2cnc3c(=O)[nH]c(N)nc32)C(=O)Cn2cnc3c(=O)[nH]c(N)nc32)NC(=O)[C@H]2C[C@@H](N)CN2C(=O)CN(CCNC(=O)CN(CCN)C(=O)Cn2cnc3c(=O)[nH]c(N)nc32)C(=O)Cn2cnc3c(=O)[nH]c(N)nc32)C(=O)Cn2cnc3c(=O)[nH]c(N)nc32)C1 | 880 nM | > 50% | Kd [1]: 3090 nM; Activity [3]: Active; Activity [5]: Active; IC50 [6]: 15400 nM; Kd [7]: 2040 nM; Kd [8]: 990 nM; Activity [9]: Active; CC50 at 48 h [10]: 135000 nM
2 | N=C(N)N[C@@H]1C[C@H](C(=O)N2C[C@H](NC(=N)N)C[C@@H]2C(=O)N[C@@H](CCCCNC(=O)c2cnccn2)C(=O)N[C@@H](Cc2ccc(O)cc2)C(N)=O)N(C(=O)[C@H](CCCCNC(=O)[C@H](CCCCNC(=O)c2cnccn2)NC(=O)[C@H]2C[C@@H](N)CN2C(=O)CN(CCN)C(=O)Cn2cnc3c(=O)[nH]c(N)nc32)NC(=O)[C@H](CCCCNC(=O)c2cnccn2)NC(=O)[C@H]2C[C@@H](N)CN2C(=O)CN(CCN)C(=O)Cn2cnc3c(=O)[nH]c(N)nc32)C1 | 1640 nM | > 50% | 
3 | N=C(N)N[C@@H]1C[C@H](C(=O)N[C@@H](Cc2ccc(O)cc2)C(N)=O)N(C(=O)[C@H](CCCCNC(=O)c2cnccn2)NC(=O)[C@H](Cc2cccc3ccccc23)NC(=O)[C@H](CCCCNC(=O)[C@H](CCCCNC(=O)c2ccc(B(O)O)cc2)NC(=O)[C@H]2C[C@@H](N)CN2C(=O)[C@H]2C[C@@H](NC(=N)N)CN2)NC(=O)[C@H](CCCCNC(=O)c2ccc(B(O)O)cc2)NC(=O)[C@H]2C[C@@H](N)CN2C(=O)[C@H]2C[C@@H](NC(=N)N)CN2)C1 | 1500 nM | > 50% | 

Continued, in another order:

Row | Kd [2] | SMILES | inhibition [4] | other results
4 | 1120 nM | N=C(N)N[C@@H]1C[C@H](C(=O)NCCCC[C@H](NC(=O)[C@H]2C[C@@H](NC(=N)N)CN2C(=O)[C@H]2C[C@@H](N)CN2C(=O)[C@H]2C[C@@H](NC(=N)N)CN2)C(=O)N[C@@H](CCCCNC(=O)c2cnccn2)C(=O)N[C@@H](CCCCNC(=O)c2cnccn2)C(=O)NCCN(CC(=O)N[C@@H](Cc2ccc(O)cc2)C(N)=O)C(=O)Cn2cnc3c(=O)[nH]c(N)nc32)N(C(=O)[C@H]2C[C@@H](N)CN2C(=O)[C@H]2C[C@@H](NC(=N)N)CN2)C1 | > 50% | 
5 | 2570 nM | N=C(N)N[C@@H]1C[C@H](C(=O)NCCCC[C@H](NC(=O)[C@H]2C[C@@H](NC(=N)N)CN2C(=O)[C@H]2C[C@@H](N)CN2C(=O)[C@H]2C[C@@H](NC(=N)N)CN2)C(=O)N2C[C@H](N)C[C@@H]2C(=O)N2C[C@H](N)C[C@@H]2C(=O)N[C@@H](CCCCNC(=O)c2ccc(B3OC(=O)c4cc(O)ccc4O3)cc2)C(=O)N[C@@H](Cc2ccc(O)cc2)C(N)=O)N(C(=O)[C@H]2C[C@@H](N)CN2C(=O)[C@H]2C[C@@H](NC(=N)N)CN2)C1 | > 50% | 
6 | 410 nM | N=C(N)N[C@@H]1C[C@H](C(=O)NCCN(CC(=O)N[C@@H](CCCCNC(=O)c2ccc(B(O)O)cc2)C(=O)N[C@@H](Cc2ccc(O)cc2)C(N)=O)C(=O)Cn2cnc3c(=O)[nH]c(N)nc32)N(C(=O)[C@H](CCCCNC(=O)[C@H]2C[C@@H](NC(=N)N)CN2C(=O)[C@H]2C[C@@H](NC(=N)N)CN2C(=O)[C@H]2C[C@@H](N)CN2)NC(=O)[C@H]2C[C@@H](NC(=N)N)CN2C(=O)[C@H]2C[C@@H](NC(=N)N)CN2C(=O)[C@H]2C[C@@H](N)CN2)C1 | > 50% | 
